Assay results collected from several papers.
Protocols differ between the studies behind these lines.
Target: Dual specificity tyrosine-phosphorylation-regulated kinase 1A (DYRK1A, Homo sapiens, UniProt Q13627)

| Compound | assay | conditions | remaining binding |
| --- | --- | --- | --- |
| CCOCCn1cc(C(=O)Nc2ccc(-n3nc(-c4cccnc4)cc3C(F)(F)F)cn2)ccc1=O | cell-free assay, competition with immobilised ligand | 1 µM | 77% |
| O=C(c1ccc(Nc2ncc(Cl)c(-c3cc4ccccc4s3)n2)cc1)N1CCC(N2CCCC2)CC1 | binding, competition with immobilised ligand | 1 µM | 11% |
| CN(CCCC(F)(F)F)c1nccc(-c2cnn3ncccc23)n1 | binding | 1 µM | 35% |
| CCN1CCN(Cc2ccc(C(=O)Nc3ccc(C)c(Oc4ccc5c(c4)CC(=O)N5)c3)cc2C(F)(F)F)CC1 | binding, competition with immobilised ligand | 1 µM | 96% |
| Cc1noc([C@H]2C[C@@H](c3ccc(C(F)(F)F)cc3)CN(C(=O)N3CCS(=O)(=O)C3)C2)n1 | cell-free assay, competition with immobilised ligand | 1 µM | 100% |
| O=C(NCCCN1CCOCC1)c1ccc(Nc2ncc(Cl)c(-c3ccc(Cl)s3)n2)cc1 | binding, competition with immobilised ligand | 1 µM | 0.5% |
| COc1cnc(Nc2cccc(S(N)(=O)=O)c2)nc1N1CCN(c2ccccc2)CC1 | binding, competition with immobilised ligand | 1 µM | 76% |
| O=C(c1ccc(Nc2ncc(Cl)c(-c3ccc(Cl)s3)n2)cc1)N1CCC(N2CCCC2)CC1 | binding, competition with immobilised ligand | 1 µM | 1.8% |
| Cc1c(C(=O)O)cc(-c2ccc(C3CCNCC3)cc2)c2ccc(-c3ccc(C(F)(F)F)cc3)cc12 | cell-free assay, competition with immobilised ligand | 1 µM | 100% |
| C[C@@H](c1ccc(-n2cnc3c(N)ncnc32)cc1)N1CCc2nn(C)c(Cc3ccccc3)c2C1=O | binding, competition with immobilised ligand | 0.1 µM | 80% |
| COC(=O)Nc1nc2ccc(C(=O)c3ccccc3)cc2[nH]1 | cell-free assay, competition with immobilised ligand | 10 µM | 34% |
| O=C(O)[C@H]1[C@H](Cn2nnc3ccccc3c2=O)CC[C@@H]1C(=O)c1ccc(OCCC2CCOCC2)cc1 | cell-free assay, competition with immobilised ligand | 1 µM | 85% |
| O=C(Nc1c[nH]nc1C(=O)NC1CCNCC1)c1cc(F)cc(F)c1 | binding, competition with immobilised ligand | 1 µM | 19% |
